Results published in ChEMBL document CHEMBL4130628, “Identification and Pharmacological Profile of an Indane Based Series of Ghrelin Receptor Full Agonists” (J Med Chem, 2018).

Legend:
[1] = target: T1, Growth hormone secretagogue receptor type 1 (Homo sapiens, UniProt Q92847); assay: Agonist activity at human GHS receptor assessed as intracellular myo-IP1 secretion after 90 mins by HTRF analysis; format: functional, cell-based
[2] = 1-octanol/aqueous buffer distribution coefficient, log D of compound at pH 7.4; format: physicochemical
hERG (KCNH2) = hERG (KCNH2) (Homo sapiens, UniProt Q12809); assay: Inhibition of human ERG expressed in CHO cells at 11 uM relative to control; format: cell-based; settings: CHO cells that express hERG
[3] = Intrinsic clearance in human liver microsomes; format: ADME, microsome; settings: read-out: CLH
[4] = target: T1, Growth hormone secretagogue receptor type 1; assay: Displacement of human [125I]-ghrelin from GHS-R1a (unknown origin) expressed in HEK293 cell membranes after 1 hr by radioligand binding assay
[5] = target: Voltage-gated inwardly rectifying potassium channel KCNH2 (Homo sapiens, UniProt Q12809); assay: Inhibition of human ERG expressed in CHO cells; format: cell-based
In short: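 hERG currents recorded from CHO cells expressing hERG.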

[6] = 1-octanol/aqueous buffer, read-out: logD

T1 sequence (Q92847 whole entry): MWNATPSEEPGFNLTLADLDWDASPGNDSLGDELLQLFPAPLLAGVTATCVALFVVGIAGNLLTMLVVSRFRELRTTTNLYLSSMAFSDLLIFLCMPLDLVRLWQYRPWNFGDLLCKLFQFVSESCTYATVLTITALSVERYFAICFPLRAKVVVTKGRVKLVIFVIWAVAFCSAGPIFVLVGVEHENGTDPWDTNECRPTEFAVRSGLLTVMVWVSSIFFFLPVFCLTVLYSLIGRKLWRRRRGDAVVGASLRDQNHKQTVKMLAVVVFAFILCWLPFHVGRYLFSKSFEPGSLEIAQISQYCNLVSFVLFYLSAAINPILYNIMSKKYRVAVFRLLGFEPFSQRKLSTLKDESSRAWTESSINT
Chain of hERG (KCNH2) (Q12809 whole entry): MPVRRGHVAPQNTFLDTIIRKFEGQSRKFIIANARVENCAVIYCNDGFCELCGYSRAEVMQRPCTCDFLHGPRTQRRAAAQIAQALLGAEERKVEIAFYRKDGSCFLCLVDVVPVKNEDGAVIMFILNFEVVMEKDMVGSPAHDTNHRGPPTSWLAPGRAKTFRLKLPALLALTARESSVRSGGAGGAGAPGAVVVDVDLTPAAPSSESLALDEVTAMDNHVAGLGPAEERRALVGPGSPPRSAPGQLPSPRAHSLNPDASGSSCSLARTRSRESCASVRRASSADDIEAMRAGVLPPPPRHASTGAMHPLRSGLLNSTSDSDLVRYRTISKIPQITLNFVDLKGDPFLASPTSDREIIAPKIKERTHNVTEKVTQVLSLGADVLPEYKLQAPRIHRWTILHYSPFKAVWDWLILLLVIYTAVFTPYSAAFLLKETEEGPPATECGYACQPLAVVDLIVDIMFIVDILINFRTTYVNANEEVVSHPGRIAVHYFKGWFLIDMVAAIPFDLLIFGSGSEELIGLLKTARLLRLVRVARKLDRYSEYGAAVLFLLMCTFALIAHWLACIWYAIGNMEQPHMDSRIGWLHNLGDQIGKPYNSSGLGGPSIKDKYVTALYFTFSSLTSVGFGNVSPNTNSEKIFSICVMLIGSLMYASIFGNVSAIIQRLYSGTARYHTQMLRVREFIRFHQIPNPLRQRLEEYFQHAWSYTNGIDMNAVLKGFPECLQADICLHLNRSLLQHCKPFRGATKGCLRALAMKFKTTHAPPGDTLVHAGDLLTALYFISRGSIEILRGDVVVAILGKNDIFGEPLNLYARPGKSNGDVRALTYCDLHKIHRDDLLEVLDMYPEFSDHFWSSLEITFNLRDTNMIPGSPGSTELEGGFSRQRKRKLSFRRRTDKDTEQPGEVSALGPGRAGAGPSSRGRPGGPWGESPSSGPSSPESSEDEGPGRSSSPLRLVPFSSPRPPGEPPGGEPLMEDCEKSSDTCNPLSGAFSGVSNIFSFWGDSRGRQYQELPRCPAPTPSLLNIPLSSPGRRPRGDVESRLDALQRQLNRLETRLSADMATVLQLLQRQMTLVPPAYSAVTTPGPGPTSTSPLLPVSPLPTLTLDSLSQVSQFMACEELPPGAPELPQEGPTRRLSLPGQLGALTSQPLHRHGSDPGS
Chain of Voltage-gated inwardly rectifying potassium channel KCNH2 (Q12809 whole entry): as above

| Compound | EC50 ([1]; read-out: EC50) [nM] | logD [2, 6] | IC50 ([4]; read-out: IC50) [nM] | other results |
| --- | --- | --- | --- | --- |
| Cc1ccc2[nH]c(C(=O)N[C@H]3Cc4ccccc4[C@@H]3C(=O)N[C@H]3CCCN(C)C3)cc2c1 | 0.1 | 3 |  | inhibition at 11 µM (hERG (KCNH2)): 30%; microsomal CLint [3]: 132 µL/min/mg |
| Cn1ccc2cc(C(=O)N[C@H]3Cc4ccccc4[C@@H]3NC(=O)c3cnccc3N)c(F)cc21 | 135 | 3.1 |  |  |
| Cc1ccc2[nH]c(C(=O)N[C@H]3Cc4ccccc4[C@@H]3NC(=O)[C@@H]3CNCCOC3)cc2c1 | 137 | 2.6 |  |  |
| CN1CC[C@H](C(=O)N[C@H]2c3ccccc3C[C@@H]2NC(=O)c2ccc3c(ccn3C)c2)C1 | 250 | 1.4 | 343 |  |
| O=C(N[C@H]1Cc2ccccc2[C@@H]1NC(=O)[C@H]1CCNC1)c1cc2cc(F)ccc2[nH]1 | 47 |  | 189 | IC50 [5]: > 10000 nM |
| CN(C)CCNC(=O)[C@@H]1c2ccccc2C[C@H]1NC(=O)c1cc2ccccc2[nH]1 | 630 | 2.3 | 560 | IC50 [5]: 12600 nM; microsomal CLint [3]: 3 µL/min/mg |
| Cc1ccc2[nH]c(C(=O)N[C@H]3Cc4ccccc4[C@@H]3NC(=O)c3cnccc3N)cc2c1 | 14 | 3 | 35 |  |
| Cn1ccc2cc(C(=O)N[C@H]3Cc4ccccc4[C@@H]3NC(=O)c3cnccc3N)cc(F)c21 | 7 | 4 |  |  |
| Cc1ccc2[nH]c(C(=O)N[C@@H]3Cc4ccccc4[C@H]3NC(=O)CCN(C)C)cc2c1 | 226 |  | 930 | IC50 [5]: 2510 nM |
| CN1CCC[C@H]1CC(=O)N[C@H]1c2ccccc2C[C@@H]1NC(=O)c1ccc2c(ccn2C)c1 | 19 | 1.7 | 29 |  |
| CN(C)CCC(=O)N[C@H]1c2ccccc2C[C@@H]1NC(=O)c1cc2cc(F)c(F)cc2[nH]1 | 35 |  | 98 | IC50 [5]: 3980 nM |
| CN1CCCO[C@@H](C(=O)N[C@H]2c3ccccc3C[C@@H]2NC(=O)c2ccc3c(ccn3C)c2)C1 | 262 | 2.3 | > 1000 | pIC50 ([4]; hek293): < 6 |
| CN1CCC[C@@H]1CC(=O)N[C@H]1c2ccccc2C[C@@H]1NC(=O)c1ccc2c(ccn2C)c1 | > 740 | 1.8 | 184 | EC50 ([1]; read-out: pEC50 (converted)): > 794 nM |
| Cn1ccc2c(F)c(C(=O)N[C@H]3Cc4ccccc4[C@@H]3NC(=O)c3cnccc3N)ccc21 | 3 | 2.9 | 13 | EC50 ([1]; read-out: pEC50 (converted)): 10 nM |
| Nc1ccncc1C(=O)N[C@H]1c2ccccc2C[C@@H]1NC(=O)c1cc2c(F)cc(F)cc2[nH]1 | 3 | 3.1 | 14 |  |
| CC(=O)N1CCO[C@H](C(=O)N[C@H]2c3ccccc3C[C@@H]2NC(=O)c2ccc3c(ccn3C)c2)C1 | > 7700 | 2.2 |  | EC50 ([1]; read-out: pEC50 (converted)): > 10000 nM |
| Cc1ccc2[nH]c(C(=O)N[C@H]3Cc4ccccc4[C@@H]3NC(=O)[C@H]3COCCN(C)C3)cc2c1 | 21 | 3.7 |  |  |
| CN1CC[C@@H](C(=O)N[C@H]2c3ccccc3C[C@@H]2NC(=O)c2ccc3c(ccn3C)c2)C1 | 129 | 1.4 | 288 |  |

| Compound | EC50 ([1]; read-out: EC50) [nM] | logD [2, 6] | IC50 ([4]; read-out: IC50) [nM] | other results |
| --- | --- | --- | --- | --- |
| Cc1ccc2[nH]c(C(=O)N[C@H]3Cc4ccccc4[C@@H]3C(=O)N(C)CCN(C)C)cc2c1 | 5 | 2.5 | 14 | inhibition at 11 µM (hERG (KCNH2)): 50%; microsomal CLint [3]: 26 µL/min/mg |
| COCCNCCC(=O)N[C@H]1c2ccccc2C[C@@H]1NC(=O)c1cc2ccccc2n1C | 160 |  | 430 | IC50 [5]: 1580 nM |
| N#Cc1ccc2[nH]c(C(=O)N[C@H]3Cc4ccccc4[C@@H]3NC(=O)c3cnccc3N)cc2c1 | 44 | 2.1 | 187 |  |
| CN1CCCCC(C(=O)N[C@H]2c3ccccc3C[C@@H]2NC(=O)c2ccc3c(ccn3C)c2)C1 (stereo in doubt; 28) | 76 |  | 189 | logD ([2]; octanol/water): 1.6 |
| Nc1ccncc1C(=O)N[C@H]1c2ccccc2C[C@@H]1NC(=O)c1cc2ccccc2[nH]1 | 25 | 2.4 | 49 |  |
| Cc1ccc2[nH]c(C(=O)N[C@@H]3Cc4ccccc4[C@@H]3NC(=O)CCN(C)C)cc2c1 | 1500 |  | 1260 | IC50 [5]: 6310 nM |
| Nc1ccncc1C(=O)N[C@H]1c2ccccc2C[C@@H]1NC(=O)c1nc2cc(F)c(F)cc2[nH]1 | 23 | 2.4 | 89 |  |
| Cc1ccc2[nH]c(C(=O)N[C@H]3Cc4ccccc4[C@@H]3NC(=O)CCN(C)C)cc2c1 | 21 |  | 16 | IC50 [5]: 7940 nM |
| Cc1ccc2[nH]c(C(=O)N[C@H]3Cc4ccccc4[C@H]3C(=O)NCCN(C)C)cc2c1 |  | 2.3 |  | inhibition at 11 µM (hERG (KCNH2)): 42% |
| CN1CCC[C@@H](C(=O)N[C@H]2c3ccccc3C[C@@H]2NC(=O)c2ccc3c(ccn3C)c2)C1 | 170 | 1.9 | 528 |  |
| CN1CCC[C@H](C(=O)N[C@H]2c3ccccc3C[C@@H]2NC(=O)c2ccc3c(ccn3C)c2)C1 | 28 | 2.1 | 556 |  |
| CN1N=C2CCN(C(=O)[C@@H](COCc3ccccc3)NC(=O)C(C)(C)N)C[C@@]2(Cc2ccccc2)C1=O [CAPROMORELIN] | 0.9 |  | 22 |  |
| CN1CCCO[C@H](C(=O)N[C@H]2c3ccccc3C[C@@H]2NC(=O)c2ccc3c(ccn3C)c2)C1 | 10 | 2.3 | 71 |  |
| Cn1c(C(=O)N[C@H]2Cc3ccccc3[C@@H]2NC(=O)c2cnccc2N)cc2ccccc21 | 15 | 4.1 | 246 |  |
| Cc1ccc2[nH]c(C(=O)N[C@H]3Cc4ccccc4[C@H]3NC(=O)CCN(C)C)cc2c1 | 100 |  | 69 | IC50 [5]: 25100 nM |
| CN1CCCCC(C(=O)N[C@H]2c3ccccc3C[C@@H]2NC(=O)c2ccc3c(ccn3C)c2)C1 (stereo in doubt; 27) | 36 | 2.1 | 107 |  |
| CN1CCO[C@@H](C(=O)N[C@H]2c3ccccc3C[C@@H]2NC(=O)c2ccc3c(ccn3C)c2)C1 | 274 | 2.4 | > 2900 | IC50 ([4]; read-out: pIC50 (converted)): > 3160 nM |
